Data as given in ChEMBL document CHEMBL1155288, “Novel 1,2,3-thiadiazole derivatives as HIV-1 NNRTIs with improved potency: Synthesis and preliminary SAR studies” (Bioorg Med Chem, 2009).

Columns and labels:
[1] = Selectivity index, ratio of CC50 for human MT4 cells to EC50 for HIV1 3B; assay type: toxicity, cell-based; conditions: read-out: Ratio CC50/EC50
Procedure, shortened: (§1)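 Ratio CC50/EC50. CC50 comes from mock-infected MT-4 cells and EC50 from HIV-1 IIIB- or HIV-2 ROD-infected MT-4 cells, both from the same 5-day MTT plates.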

[2] = test system: Human immunodeficiency virus 1; experiment: Antiviral activity against HIV1 3B infected in human MT4 cells after 5 days by MTT assay; assay type: functional, organism-based; conditions: Human immunodeficiency virus 1, 3B, MT4, 120 h
Procedure, shortened: (§2)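 MT-4 cells (6 × 10^5 cells/mL) infected with HIV-1 IIIB or HIV-2 ROD at 100–300 CCID50. Serial fivefold compound dilutions were tested in triplicate wells. Viability was read by MTT reduction at 540 and 690 nm on day 5, using the median OD of three wells. EC50 is the concentration giving 50% protection from viral cytopathic effect.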

[3] = Selectivity index, ratio of CC50 for human MT4 cells to EC50 for HIV2 ROD; assay type: toxicity, cell-based; conditions: read-out: Ratio CC50/EC50; procedure, shortened: as §1
[4] = test system: Human immunodeficiency virus 2; experiment: Antiviral activity against HIV2 ROD infected in human MT4 cells after 5 days by MTT assay; assay type: functional, organism-based; conditions: Human immunodeficiency virus 2, ISOLATE ROD, MT4, 120 h; procedure, shortened: as §2
[5] = Cytotoxicity against human MT4 cells after 5 days by MTT assay; assay type: cell-based
Procedure, shortened: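 Mock-infected MT-4 cells (6 × 10^5 cells/mL) received serial fivefold compound dilutions in triplicate wells, run in parallel with the infected series. After 5 days, viability was measured by MTT formazan absorbance at 540 and 690 nm, using the median OD of three wells. CC50 is the concentration reducing OD540 of the mock-infected control by 50%.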

| Compound | selectivity ratio [1] | EC50 [2] | selectivity ratio [3] | EC50 [4] | CC50 at 120 h [5] |
| --- | --- | --- | --- | --- | --- |
| Cc1ccc2sc(NC(=O)CSc3snnc3-c3ccc(Br)cc3Br)nc2c1 | < 1 | > 23600 nM | < 1 | > 23.6 µM | 23.6 µM |
| Cc1cccc(C)c1NC(=O)CSc1snnc1-c1ccc(Br)cc1Br | < 1 | > 199000 nM | < 1 | > 199 µM | ≥ 199 µM |
| O=C(CSc1snnc1-c1ccc(Br)cc1Br)Nc1ccccc1[N+](=O)[O-] | > 5840 | 40 nM | ≥ 1 | > 236 µM | > 236 µM |
| Cc1ccccc1NC(=O)CSc1snnc1-c1ccc(Br)cc1Br | 381 | 520 nM | < 1 | > 202 µM | 202 µM |
| O=C(CSc1snnc1-c1ccc(Br)cc1Br)Nc1ccccc1F | > 195 | 140 nM | < 1 | > 27.8 µM | ≥ 27.8 µM |
| Cc1ccc(NC(=O)CSc2snnc2-c2ccc(Br)cc2Br)cc1 | 16 | 1520 nM | < 1 | > 24 µM | 24 µM |
| O=C(CSc1snnc1-c1ccc(Br)cc1Br)Nc1ccccn1 | 36 | 1170 nM | < 1 | > 42.4 µM | 42.4 µM |
| COC(=O)c1ccsc1NC(=O)CSc1snnc1-c1ccc(Br)cc1Br | > 57 | 4010 nM | ≥ 1 | > 228 µM | > 228 µM |
| O=C(CSc1snnc1-c1ccc(Br)cc1Br)Nc1cccnc1Cl | > 6460 | 36.4 nM | ≥ 1 | > 240 µM | > 240 µM |
| O=C(CSc1snnc1-c1ccc(Br)cc1Br)Nc1nccs1 | 19 | 4530 nM | < 1 | > 87.8 µM | 87.8 µM |
| Cc1ccc(NC(=O)CSc2snnc2-c2ccc(Br)cc2Br)c([N+](=O)[O-])c1 | > 2930 | 79 nM | ≥ 1 | > 230 µM | > 230 µM |
| Cc1ccc(NC(=O)CSc2snnc2-c2ccc(Br)cc2Br)c(Br)c1 | > 958 | 220 nM | ≥ 1 | > 216 µM | > 216 µM |
| O=C(CSc1snnc1-c1ccc(Br)cc1Br)Nc1ccccc1 | 47 | 540 nM | < 1 | > 24.8 µM | 24.8 µM |
| O=C(CSc1snnc1-c1ccc(Br)cc1Br)Nc1ccccc1Cl | > 2900 | 83 nM | > 1 | ≥ 221 µM | > 241 µM |
| Cc1cccc(NC(=O)CSc2snnc2-c2ccc(Br)cc2Br)c1C | 166 | 1440 nM | < 1 | > 241 µM | 241 µM |
| O=C(CSc1snnc1-c1ccc(Br)cc1Br)Nc1ccccc1Br | > 1790 | 120 nM | > 1 | 172 µM | > 222 µM |
| O=C(CSc1snnc1-c1ccc(Br)cc1Br)Nc1ccc(Cl)cc1 | 11 | 2190 nM | < 1 | > 23.3 µM | 23.3 µM |
| CC(=O)c1ccc(NC(=O)CSc2snnc2-c2ccc(Br)cc2Br)c(Br)c1 | > 3550 | 58 nM | ≥ 1 | > 206 µM | > 206 µM |
